Bioassay records: PubChem, Sanford-Burnham Center for Chemical Genomics
CCR6 antag: CCR6 (human) receptor antagonism | P51684 | CHO-K1 CCR6 PathHunter beta-arrestin, luminescence, CCL20-stimulated | inhibition, % at 20 µM | 340,000 tested, 0.49% active | AID 493098;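 active = compounds whose inhibition of the agonist-driven luminescence signal at 20 µM reaches about 50%, limit read from the data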;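 note: cells stimulated with CCL20 at 14 nM final; plate controls were DMSO with CCL20 for no effect and DMSO without agonist for full effect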
APJ antag: antagonists of human APJ apelin receptor; CHO-K1 APJ beta-arrestin complementation, luminescence; AID 2521; inhibition, % at 20 µM; 330,000 tested, 0.32% active;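 active = inhibition above about 40% at 20 µM, limit read from the data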;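 note: cells challenged with 10 nM apelin-13 agonist together with compound; plate controls were apelin-13 plus DMSO wells for no effect and DMSO wells lacking apelin-13 for full effect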
Target sequence (P35414 whole entry, looked up): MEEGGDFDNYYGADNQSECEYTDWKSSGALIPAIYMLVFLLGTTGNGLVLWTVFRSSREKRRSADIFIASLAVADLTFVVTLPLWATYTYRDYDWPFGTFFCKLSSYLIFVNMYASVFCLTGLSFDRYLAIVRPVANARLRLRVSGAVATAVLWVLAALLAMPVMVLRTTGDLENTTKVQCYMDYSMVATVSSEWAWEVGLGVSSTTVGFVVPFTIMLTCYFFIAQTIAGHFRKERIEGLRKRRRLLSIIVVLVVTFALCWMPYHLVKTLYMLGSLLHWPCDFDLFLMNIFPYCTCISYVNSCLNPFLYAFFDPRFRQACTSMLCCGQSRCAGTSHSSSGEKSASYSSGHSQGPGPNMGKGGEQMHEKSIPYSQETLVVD
EBI2 antag: antagonists of human EBI2 receptor. P32249. EBI2 beta-arrestin recruitment, luminescence, 7a,25-OHC stimulated. inhibition, % at 5 µM. 360,000 tested, 0.81% active; in the data active = inhibition above about 38%;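 note: enzyme fragment complementation signal reports receptor beta-arrestin coupling in cells; 0% = agonist plus DMSO wells and 100% = wells without agonist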
APJ agonist: APJ receptor agonism | P35414 | CHO-K1 APJ PathHunter beta-arrestin, luminescence; 0% DMSO wells, 100% apelin | activation, % at 20 µM | 330,000 tested, 0.11% active;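 active = activation more than six SD over the plate average, tested at 20 µM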;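 note: 0% = DMSO alone and 100% = apelin-13 at 10 nM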
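Material: engineered CHO-K1 APJ arrestin reporter cells; amount: 1000 CHO-K1 reporter cells seeded per well; incubation: compound stimulation 90 min at 25 °C, detection 60 min; signal: luminescent beta-gal fragment complementation, chemiluminescent substrate; read-out basis: APJ agonist activity; controls: DMSO-only wells as negative, 10 nM Apelin-13 as positive control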
CXCR6 block: CXCR6 (human) receptor inhibition; AID 602244; 360,000 tested, 0.36% active; O00574; CHO-K1 PathHunter CXCR6 beta-arrestin, luminescence; inhibition, % at 20 µM; in the data active = inhibition above about 34%, passing the limit was not always enough;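 note: antagonist mode with CXCL16 agonist at 10 nM final; 0% = 10 nM CXCL16 with DMSO and 100% = unstimulated wells without agonist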
EBI2 conf: EBI2 (human) antagonism, single concentration confirmation; EBI2 beta-arrestin luminescence, 7a,25-OHC antagonism; inhibition, % at 5 µM; 2,400 tested, 29% active; AID 651997; shares compounds with EBI2 antag;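 active = inhibition of at least 50%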
EBI2 agonist: counter-screen for EBI2 antagonists: EBI2 agonist activity. EBI2-expressing cells, agonist mode, luminescence, 60 min; 0% vehicle, 100% 7α,25-dihydroxycholesterol control. shares compounds with EBI2 antag. activation, % at 5 µM. 2,400 tested, under 10 active;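 active = activation of at least 50%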
bGal cs: beta-galactosidase inhibition counter-screen. 2,400 tested, 1% active. AID 652176. shares compounds with EBI2 antag. inhibition, % at 5 µM. purified beta-galactosidase, luminescent Galacton Star, 15 min;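 active = replicate-average signal at least 3 plate SD below neutral wells, shown as high inhibition, flagging enzyme-inhibiting false positives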;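 note: 0% = DMSO wells with enzyme and 100% = wells lacking enzyme; higher means stronger loss of beta-gal luminescence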
Active calls of the source: *; . = not tested or not shown. An excerpt weighted towards active compounds, which were near 1.5% of everything screened.

SMILES	CCR6 antag	APJ antag	EBI2 antag	APJ agonist	CXCR6 block	EBI2 conf	EBI2 agonist	bGal cs
CCOC(=O)CCS(=O)(=O)c1nc(-c2ccccc2)cc(C(F)(F)F)n1	34	36	27	1	29	.	.	.
O=C(Nc1ccc(F)cc1)C(c1cc2ccccc2o1)N1CCN(c2ccncc2)CC1 (stereo not given)	.	.	-4	.	.	.	.	.
COc1cc(/C=N/n2cnn(Cc3ccccc3Cl)c2=S)cc(OC)c1OC	12	11	14	-3	-1	.	.	.
CC(=O)Nc1cccc(NC(=O)c2cc(-c3cccnc3)nc3ccc(Br)cc23)c1	9	2	-27	6	4	.	.	.
Cc1cccc[n+]1CC(=O)/C=C1\N(C)c2ccccc2C1(C)C	-22	-4	-17	-3	-3	.	.	.
COC(=O)[C@]12CCCCC=C1N(Cc1ccc3c(c1)OCO3)C(=O)[C@H](CC(=O)NCc1ccc(OC)c(OC)c1)C2	.	.	9	.	.	.	.	.
CCCCN1C(=O)C(CC(=O)NCc2cccc3ccccc23)CC(C(=O)N(C(C)C)C(C)C)=C1C (stereo not given)	.	.	16	.	11	.	.	.
COc1ccc(/C=N/Nc2cc(N3CCCC3)nc(N3CCCC3)n2)cc1	8	19	60*	-4	2	33	3	7
CC(O)(c1ccc(F)c(F)c1)c1nc(-c2cc(F)cc(F)c2)cs1 (stereo not given)	.	.	7	.	-12	.	.	.
CC(=NNC(=S)Nc1ccccc1)c1ccccn1	.	.	-4	.	-10	.	.	.
COc1ccc(-c2nc(NCCN(C)C)nc3ccsc23)c(C)c1	.	.	-6	.	4	.	.	.
COc1ccc(C(=O)N2CCCC(c3cc(C(=O)Nc4ccccc4)no3)C2)cc1 (stereo not given)	.	.	4	.	-4	.	.	.
COc1ccc2cc(C(=O)N3CCN(c4ccc(F)cc4)CC3)[nH]c2c1	-12	-3	64*	-4	-6	50*	-1	-16
COc1ccc(-c2cc(C(=O)N3CCN(c4ccccc4OC)CC3)no2)cc1	11	-6	68*	-4	6	42	-2	-10
Nc1ncnc2c1ccn2[C@H]1CN(Cc2ccc3c(c2)OCO3)C[C@@H](COC(=O)c2ccccc2)O1	.	.	-1	.	2	.	.	.
COc1ccc(N2CCN(C(CNC(=O)C(=O)NCCc3c[nH]c4ccccc34)c3ccco3)CC2)cc1 (stereo not given)	1	1	49*	0	10	45	-1	-22
CCOC(=O)N1CCN(C(=O)c2ccc3c(c2)sc2nc(-c4ccc(OC)cc4)cn23)CC1	7	-32	7	-2	2	.	.	.
CC(C)(C)c1csc(NC(=O)Nc2ccccc2)n1	-2	-23	43*	1	-4	32	-1	-10
O=C(c1ccc2ccccc2c1)N1CCN(c2ccccc2)CC1	10	15	83*	-3	2	68*	0	-10
O=C1NC(Cc2ccccc2)c2nc3cc(F)ccc3c(=O)n2-c2ccccc21 (stereo not given)	.	2	.	-3	.	.	.	.
Cc1ccccc1Nc1c([N+](=O)[O-])ccc2c1=NC1(CCCCC1)N=2	3	-26	56*	2	12	15	1	1
CC(=O)NC(c1ccc(F)c(F)c1)c1nc(-c2ccccc2C)cs1 (stereo not given)	.	.	12	.	4	.	.	.
COc1ccc(CN2C(=O)C(Cc3ccccc3)Nc3ncnc(N4CCCCC4)c32)cc1 (stereo not given)	43	-32	7	-12	31	.	.	.
COc1ccc(OCCNC(=O)C(c2ccccc2)c2ccccc2)cc1	17	-6	85*	-3	-5	52*	-1	-10
O=C(/C=C/c1ccc(Br)cc1)NCc1cccs1	13	-19	65*	1	-1	48	0	4
SMILES	CCR6 antag	APJ antag	EBI2 antag	APJ agonist	CXCR6 block	EBI2 conf	EBI2 agonist	bGal cs
CCOC(=O)C1CCN(C2=NC(=O)/C(=C/c3ccc(Cl)cc3)S2)CC1	-3	8	87*	-2	6	66*	0	5
O=C(NCc1ccc2c(c1)OCO2)C1CCN(S(=O)(=O)c2ccc(Br)s2)CC1	-4	1	44*	3	-4	18	-1	-4
CC(C)n1c(=O)c2ccccc2n1S(C)(=O)=O	.	.	-4	.	-2	.	.	.
c1csc(-c2nc(N3CCOCC3)c3ccccc3n2)c1	16	-1	8	-1	8	.	.	.
O=S(=O)(c1ccccc1)n1cc(-c2cccc3nccn23)c2ccccc21	.	.	21	.	6	.	.	.
O=C(Nc1cnn(C23CC4CC(CC(C4)C2)C3)c1)c1cc(-c2ccccc2)on1	19	-30	63*	0	2	37	1	5
Cc1ccc(S(=O)(=O)NC(=O)C2(C)CCN2C(=O)c2ccccc2)cc1 (stereo not given)	.	.	-1	.	1	.	.	.
O=C1NC(=O)C2(CCCCC2)N1	4	.	-9	.	0	.	.	.
CCc1nc2ccc(C(=O)Nc3ccc(Cl)c(Cl)c3)cn2c1N(C)Cc1ccc(OC)cc1	.	.	9	.	-12	.	.	.
COc1cc(OC)nc(C(NC(=O)C2CCN(Cc3ccc(Oc4ccccc4)cc3)CC2)c2ccccc2C)n1 (stereo not given)	.	.	53*	.	28	19	-1	-9
OC(COc1ccc2cc(Br)ccc2c1)CN1CCN(c2ccccn2)CC1 (stereo not given)	-6	16	82*	-3	-13	49	1	-13
O=C(COC(=O)/C=C/c1ccc(OC(F)F)cc1)NC(=O)NCc1ccccc1	-8	1	50*	1	2	5	1	-1
COc1ccc(S(=O)(=O)N(C)C[C@@H]2OCc3cn(nn3)CCCC(=O)N([C@H](C)CO)C[C@H]2C)cc1	.	.	-8	.	1	.	.	.
CCC(CC)C(C(=O)NCc1ccccc1)N1CCN(C(=O)C2CCCO2)CC1 (stereo not given)	.	.	-2	.	.	.	.	.
CCOc1cccc2sc(N3CCN(C(=O)c4ccc5ncsc5c4)CC3)nc12	4	-7	45*	0	-10	30	2	-1
O=C(NCc1ccc(Cl)cc1)N1CCN(C(=O)c2ccccc2)CC1	.	.	25	.	4	.	.	.
O=C(COc1ccc(Cl)cc1)Nc1ccc(N2CCN(C(=O)c3ccco3)CC2)cc1	-7	3	54*	8	5	33	0	4
